From ChEMBL document CHEMBL4257556, “Novel 1,3,4-thiadiazole-chalcone hybrids containing catechol moiety: synthesis, antioxidant activity, cytotoxicity and DNA interaction studies” (Medchemcomm, 2018)
The source made the active and inactive calls. The calls are words filed in the database; no cut-off is given here.

How the values were obtained:
[1] = system: HeLa; test: Antioxidant activity in human HeLa cells assessed as decrease in reactive oxygen species at 10 uM after 24 hrs by dichlorofluorescein dye-based flow cytometric method; type: functional, cell-based
Summary of the method: (§1)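 HeLa cells pretreated 24 h with 10 μM compound, washed, loaded with 30 μM DCFH-DA in PBS 45 min at 37 °C. One portion read directly (endogenous ROS); other portion exposed to 10 mM H2O2 30 min at 37 °C. DCF green fluorescence by flow cytometry, 20 000 events per sample; mean ± SD of two independent experiments.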

[2] = system: HeLa; test: Cell cycle arrest in human HeLa cells assessed as decrease in cell levels at G1 phase at IC50 after 24 hrs by propidium iodide staining-based flow cytometric method; type: functional
Summary of the method: (§2)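 HeLa cells treated 24 h at IC50 or 2×IC50 (from 72 h assay), fixed in 70% ethanol, stored at –20 °C ≥1 week, RNase A 30 min 37 °C, propidium iodide stained; flow cytometry, 10 000 gated events. Mean ± SD of three independent experiments; one-way ANOVA with Dunnett's post-test, p < 0.05.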

[3] = system: HL-60; test: Cytotoxicity against human HL60 cells assessed as decrease in cell survival after 72 hrs by MTT assay; type: functional, cell-based; details: HL-60, 72 h
Summary of the method: (§3)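 HeLa (2000/well), A549 and MRC-5 (5000/well) seeded 20 h before treatment; HL-60 (7000/well) 2 h before. Five concentrations (6.25–100 μM or 3.125–50 μM) from 5 mM DMSO stocks, final DMSO ≤1%, 72 h; survival by MTT. Cisplatin positive control; three independent experiments in triplicate.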

[4] = system: HeLa; test: Downregulation of miR-155 expression in human HeLa cells at 10 uM after 24 hrs by RT-qPCR method; type: functional, cell-based
[5] = system: HeLa; test: Cell cycle arrest in human HeLa cells assessed as accumulation at sub-G1 phase at IC50 and 2 times IC50 after 24 hrs by propidium iodide staining-based flow cytometric method; type: functional; summary of the method: as §2
[6] = system: Calf thymus DNA; test: Binding affinity to calf thymus DNA assessed as hyperchromism at 40 uM after 90 mins by UV/visible spectrophotometric analysis; type: nucleic-acid assay; details: Bos taurus
Summary of the method: (§4)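 CT-DNA stock in 10 mM Tris-HCl pH 7.9 (A260/A280 1.89–2.01; concentration from ε260 6600 M–1 cm–1). Compound (10, 20 or 40 μM) plus CT-DNA (95 μM) in 40 mM bicarbonate pH 8.4, 37 °C 90 min; spectra 200–800 nm. Hyper/hypochromism at 259 nm from bound versus summed free compound and DNA extinction; triplicate.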

[7] = system: MRC5; test: Cytotoxicity against human MRC5 cells assessed as decrease in cell survival after 72 hrs by MTT assay; type: cell-based; details: MRC5, 72 h; summary of the method: as §3
[8] = system: HeLa; test: Prooxidant activity in human HeLa cells assessed as increase in H2O2-induced reactive oxygen species at 10 uM preincubated for 24 hrs followed by H2O2 addition and measured after 30 mins by dichlorofluorescein dye-based flow cytometric method; type: functional, cell-based; summary of the method: as §1
[9] = system: HeLa; test: Cell cycle arrest in human HeLa cells assessed as accumulation at sub-G1 phase at 2 times IC50 after 24 hrs in presence of caspase-3 inhibitor Z-DEVD-FMK by propidium iodide-staining based flow cytometric method; type: functional
Summary of the method: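 HeLa cells pretreated 2 h with 40 μM peptide caspase inhibitor (Z-DEVD-FMK caspase-3, Z-IETD-FMK caspase-8 or Z-LEHD-FMK caspase-9), then exposed to 2×IC50 compound; subG1 fraction by propidium iodide flow cytometry, compared with samples lacking inhibitor.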

[10] = system: MRC5; test: Induction of DNA damage in human MRC5 cells assessed as formation of DNA breaks at 25 uM after 24 hrs by comet assay relative to control; type: functional
Summary of the method: (§5)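 MRC-5 cells exposed 24 h to 3.125–25 μM compound; DNA damage scored as % tail DNA (tail intensity) by comet assay. PBS negative control; H2O2 50 μM 5 min in-gel positive control. Triplicate, repeated twice; mean ± SD.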

[11] = system: HeLa; test: Downregulation of MMP2 gene expression in human HeLa cells at 10 uM after 24 hrs by RT-qPCR method; type: functional, cell-based
[12] = Antioxidant activity assessed as DPPH free radical scavenging activity after 30 mins; type: functional
Summary of the method: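 DPPH (0.05 mM in methanol) mixed with equal volume of compound (DMSO solution diluted in methanol), kept in dark at room temperature 30 min; absorbance at 517 nm, methanol control, ascorbic acid positive control. IC50 = concentration giving 50% of maximum scavenging; mean ± SD of independent triplicate experiments.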

[13] = system: HeLa; test: Cell cycle arrest in human HeLa cells assessed as accumulation at G2/M phase at 2 times IC50 after 24 hrs by propidium iodide staining-based flow cytometric method; type: functional; summary of the method: as §2
[14] = system: HeLa; test: Cell cycle arrest in human HeLa cells assessed as accumulation at G2/M phase at IC50 after 24 hrs by propidium iodide staining-based flow cytometric method; type: functional; summary of the method: as §2
[15] = system: MRC5; test: Induction of DNA damage in human MRC5 cells assessed as formation of DNA breaks after 24 hrs by comet assay; type: functional, cell-based; summary of the method: as §5
[16] = system: DNA; test: Reversal of Fe2+-induced Escherichia coli pUC19 DNA cleavage at 1:1 compound to Fe2+ mole ratio after 90 mins by agarose gel electrophoresis method; type: functional
Summary of the method: (§6)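 Compound (4 μL of 2 mM) preincubated with FeSO4 (1 or 2 μL of 8 mM; compound:Fe 1:1 or 1:2) in bicarbonate buffer 60 min at 37 °C, then pUC19 added for another 90 min; products resolved on 1% agarose gel, ethidium bromide stained.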

[17] = system: Calf thymus DNA; test: Binding affinity to calf thymus DNA assessed as hyperchromism at 20 uM after 90 mins by UV/visible spectrophotometric analysis; type: nucleic-acid assay; details: Bos taurus; summary of the method: as §4
[18] = system: Calf thymus DNA; test: Displacement of Hoechst 33258 from calf thymus DNA assessed as quenching constant by fluorescence spectrophotometric analysis; type: nucleic-acid assay; details: Bos taurus
Summary of the method: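 CT-DNA 100 μM (per phosphate) in 40 mM bicarbonate pH 8.4 pretreated 20 min with Hoechst 33258 (28 μM final), then compound added stepwise. Excitation 350 nm, emission 390–550 nm, read at 444 nm, 10 nm slits; H–DNA as control. Quenching constant K by Stern–Volmer, I0/I versus r = [compound]/[DNA]; triplicate.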

[19] = system: HeLa; test: Downregulation of miR-21 expression in human HeLa cells at 10 uM after 24 hrs by RT-qPCR method; type: functional, cell-based
[20] = system: Calf thymus DNA; test: Binding affinity to calf thymus DNA at 10 to 40 uM after 90 mins by UV/visible spectrophotometric analysis; type: nucleic-acid assay; details: Bos taurus; summary of the method: as §4
[21] = system: HeLa; test: Cell cycle arrest in human HeLa cells assessed as decrease in cell levels at G1 phase at 2 times IC50 after 24 hrs by propidium iodide staining-based flow cytometric method; type: functional; summary of the method: as §2
[22] = system: HeLa; test: Downregulation of miR-133b expression in human HeLa cells at 10 uM after 24 hrs by RT-qPCR method; type: functional, cell-based
[23] = system: A549; test: Cytotoxicity against human A549 cells assessed as decrease in cell survival after 72 hrs by MTT assay; type: functional, cell-based; details: A549, 72 h; summary of the method: as §3
[24] = system: HeLa; test: Downregulation of TIMP3 gene expression in human HeLa cells at 10 uM after 24 hrs by RT-qPCR method; type: functional, cell-based
[25] = system: DNA; test: Reversal of Fe2+-induced Escherichia coli pUC19 DNA cleavage at 1:2 compound to Fe2+ mole ratio after 90 mins by agarose gel electrophoresis method; type: functional; summary of the method: as §6

Activity [6]: -4.9%
IC50 [12]: 17.2 µM
Activity [17]: -7.36%
K [18]: 2.95
Activity [20]: Active
Structure (SMILES): Cc1cccc(C(=O)/C=C/c2ccc(C(=O)Nc3nnc(-c4ccc(O)c(O)c4)s3)cc2)c1
Activity [1]: Active
Activity [2]: Active
IC50 [3]: 8.39 µM
Activity [4]: inactive
Activity [5]: Active
IC50 [7]: 34.2 µM
Activity [8]: inactive
Activity [9]: inactive
Activity [10]: 38%
Activity [11]: Active
Activity [13]: Active
Activity [14]: Active
Activity [15]: Dose-dependent effect
Activity [16]: Active
Activity [19]: inactive
Activity [21]: Active
Activity [22]: Active
IC50 [23]: 27.9 µM
Activity [24]: Active
Activity [25]: Active
